The results in this text go back to ChEMBL document CHEMBL1128185, “New orally active serine protease inhibitors: structural requirements for their good oral activity” (J Med Chem, 1995).

Broadly, the half-life is the time needed for the level to fall by half in the phase considered. The low end stands for fast loss, the high end for slow loss.

Data set [1] in a line: The half-life period in vitro in plasma. Format: ADME, cell-free. In a few lines:
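Rat plasma (1.0 mL) spiked with 5 µL of drug dissolved at 2 mg/mL in 80% aqueous acetonitrile, incubated at 37 °C for 60 min. Parent drug and products followed by ion-paired HPLC with internal standard; metabolites identified by retention times of synthesized authentic samples. Stability expressed as half-life (min), mean of two separate experiments.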

Data set [2] can be described thus: The half-life period in vitro in rat small Intestine Homogenate. The class given is ADME. In a few lines: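 Small intestine from rats fasted 20 h, saline-washed, homogenized in 8 vol 1/10 M sodium phosphate pH 7.4, spun at 600g for 15 min; supernatant (1.0 mL) given 10 µL drug (5 mg/mL in 80% aqueous acetonitrile), 37 °C, 60 min. Aliquots quenched at intervals with acetonitrile containing internal standard and analyzed by HPLC. Half-life (min), mean of two experiments.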

As for `C/C(=C\c1ccc(C(=O)Oc2ccc(C(=N)N)cc2)cc1)C(=O)N(CC(=O)O)C1CCCCC1`, the half-life in data set [1] was over 60 min; in data set [2], 49 min.

Turning to `C=CCN(CCC(=O)O)C(=O)/C(C)=C/c1ccc(C(=O)Oc2ccc(C(=N)N)cc2)cc1`, the half-life was 47 min in data set [1] and over 60 min in data set [2]. For `CCOC(=O)CN(C(=O)/C(C)=C/c1ccc(C(=O)Oc2ccc(C(=N)N)cc2)cc1)C1CCCCC1`, in that order: under 5 min and over 60 min.

For `C/C(=C\c1ccc(C(=O)Oc2ccc(C(=N)N)cc2)cc1)C(=O)N(CC(=O)O)C1CCCC1`, the half-life was 23 min in data set [1] and 42 min in data set [2].

In the case of `CCOC(=O)CN(C(=O)/C(C)=C/c1ccc(C(=O)Oc2ccc(C(=N)N)cc2)cc1)C1CCCC1`, the values for the half-life in data set [1] and in data set [2] were under 5 min and over 60 min, respectively.

In data set [1], `CCOC(=O)C(C(=O)OCC)N(CCCC(=O)O)C(=O)/C(C)=C/c1ccc(C(=O)Oc2ccc(C(=N)N)cc2)cc1` had a half-life of 29 min. For `C/C(=C\c1ccc(C(=O)Oc2ccc(C(=N)N)cc2)cc1)C(=O)N(CC(=O)O)Cc1ccccc1`, the half-life was over 60 min in data set [1] and 50 min in data set [2].

Turning to `CCOC(=O)CCCN(C(=O)/C(C)=C/c1ccc(C(=O)Oc2ccc(C(=N)N)cc2)cc1)C(C(=O)OCC)C(=O)OCC`, the half-life in data set [1] was under 1 min. As to `C/C(=C\c1ccc(C(=O)Oc2ccc(C(=N)N)cc2)cc1)C(=O)N(CCO)Cc1ccccc1`, the half-life in data set [1] is under 5 min; in data set [2] it was 41 min.

Regarding `C=CCN(CCCC(=O)O)C(=O)/C(C)=C/c1ccc(C(=O)Oc2ccc(C(=N)N)cc2)cc1`, the results for the half-life in data set [1] and in data set [2] were over 60 min and 55 min, respectively. For `CCOC(=O)CN(Cc1ccccc1)C(=O)/C(C)=C/c1ccc(C(=O)Oc2ccc(C(=N)N)cc2)cc1`, in that order: under 1 min and 44 min.

For `CCN(CC(=O)O)C(=O)/C(C)=C/c1ccc(C(=O)Oc2ccc(C(=N)N)cc2)cc1`, the half-life in data set [1] was 60 min; in data set [2], over 60 min.

`CCOC(=O)CCCN(C(=O)/C(C)=C/c1ccc(C(=O)Oc2ccc(C(=N)N)cc2)cc1)C(C(=O)O)C(=O)OCC` (stereo not given): the half-life in data set [1] worked out at 14 min. With `C=CCN(CCC(=O)OCC)C(=O)/C(C)=C/c1ccc(C(=O)Oc2ccc(C(=N)N)cc2)cc1`, in data set [1], the half-life was under 1 min. Same read-out and setting: as for `C=CCN(CCCC(=O)OCC)C(=O)/C(C)=C/c1ccc(C(=O)Oc2ccc(C(=N)N)cc2)cc1`, the figure is under 1 min.
